Experimental findings from ChEMBL document CHEMBL4732120, “Discovery of novel PARP/PI3K dual inhibitors with high efficiency against BRCA-proficient triple negative breast cancer” (Eur J Med Chem, 2021) are described below.

In series [1] the target is T1, Phosphatidylinositol 4,5-bisphosphate 3-kinase catalytic subunit alpha isoform (Homo sapiens, UniProt P42336). As to the kind of experiment: Inhibition of PI3Kalpha (unknown origin) at 100 nM relative to control.
Series [2] has as its target T2, Poly [ADP-ribose] polymerase 1 (Homo sapiens, UniProt P09874). The following applies: dose 10.0 nM.
The test system of series [3] is MDA-MB-468. As to the kind of experiment: Induction of apoptosis in human MDA-MB-468 cells assessed as viable cells at 1 uM measured after 72 hrs by Annexin V-FITC/propidium iodide staining based flow cytometry (reference value: 95.2%). It is filed as functional. The following applies: read-out: Activity. For orientation: A flow cytometer gives signals particle by particle.

Series [4] relates to MDA-MB-468. Nature of the series: Induction of apoptosis in human MDA-MB-468 cells assessed as early apoptotic cells at 1 uM measured after 72 hrs by Annexin V-FITC/propidium iodide staining based flow cytometry (reference value: 3.88%). It is filed as functional.
Series [5] concerns MDA-MB-468. Nature of the series: Induction of apoptosis in human MDA-MB-468 cells assessed as late apoptotic cells at 1 uM measured after 72 hrs by Annexin V-FITC/propidium iodide staining based flow cytometry (reference value: 0.78%). In kind it is functional.
For series [6], the system named is MDA-MB-468. Nature of the series: Induction of apoptosis in human MDA-MB-468 cells assessed as necrotic cells at 1 uM measured after 72 hrs by Annexin V-FITC/propidium iodide staining based flow cytometry (reference value: 0.13%). It is filed as functional.
The subject of series [7] is MDA-MB-468. Nature of the series: Inhibition of PARP1/PI3Kalpha in human MDA-MB-468 cells assessed as down regulation of BRCA1 mRNA expression at 1 uM by RT-PCR analysis.
For series [8], the system named is MDA-MB-468. As to the kind of experiment: Inhibition of PARP1/PI3Kalpha in human MDA-MB-468 cells assessed as down regulation of BRCA2 mRNA expression at 1 uM by RT-PCR analysis.
For series [9], the system named is MDA-MB-468. Nature of the series: Antitumor activity against human MDA-MB-468 cells xenografted in BALB/c mouse assessed as tumor growth inhibition at 27.5 mg/kg, ip administered every two days for 34 days relative to control. Conditions: MDA-MB-468, ip, 816 h, read-out: TGI. On the technique in general: A xenograft is tissue or cells of one species grown in another, often human tumour cells in immunodeficient mice.

Series [10] has as its target T2, Poly [ADP-ribose] polymerase 1. As to the kind of experiment: Inhibition of PARP1 (unknown origin). A digest of the protocol:
(§1)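 PARP-1 and PI3Kα enzyme inhibition. IC50 taken from dose-response curves and given as mean ± SD of three independent experiments.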

Series [11] concerns the target T1, Phosphatidylinositol 4,5-bisphosphate 3-kinase catalytic subunit alpha isoform. Nature of the series: Inhibition of PI3Kalpha (unknown origin). A digest of the protocol: as §1
Series [12] is described as follows: Solubility of compound at pH 7. In kind it is physicochemical. Conditions: buffer.
A short description of series [13]: Solubility of compound. In kind it is physicochemical.
Series [14] relates to MDA-MB-468. Nature of the series: Antiproliferative activity against human MDA-MB-468 cells measured after 7 days by Celltiter-glo assay. In kind it is functional, cell-based. Conditions: MDA-MB-468, 168 h. A digest of the protocol:
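MDA-MB-468 cells grown in RPMI1640 with 10% FBS at 37 °C, 5% CO2. Seeded the day before dosing, grown 12 h, then exposed to a range of concentrations for 7 days. Viability read by CellTiter-Glo luminescence after 10 min at room temperature. Inhibition % = (1 − (RLU cpd − blank)/(RLU DMSO − blank)) × 100. IC50 from nonlinear regression of normalized dose-response.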

The subject of series [15] is MDA-MB-468. Nature of the series: Induction of apoptosis in human MDA-MB-468 cells assessed as viable cells at 2 uM measured after 72 hrs by Annexin V-FITC/propidium iodide staining based flow cytometry (reference value: 95.2%). In kind it is functional. Conditions: read-out: Activity.
Series [16] deals with MDA-MB-468. Nature of the series: Induction of apoptosis in human MDA-MB-468 cells assessed as early apoptotic cells at 2 uM measured after 72 hrs by Annexin V-FITC/propidium iodide staining based flow cytometry (reference value: 3.88%). In kind it is functional.
In series [17] the test system is MDA-MB-468. Nature of the series: Induction of apoptosis in human MDA-MB-468 cells assessed as necrotic cells at 2 uM measured after 72 hrs by Annexin V-FITC/propidium iodide staining based flow cytometry (reference value: 0.13%). It is filed as functional.
Series [18] concerns MDA-MB-468. As to the kind of experiment: Inhibition of PARP1/PI3Kalpha in human MDA-MB-468 cells assessed as down regulation of BRCA1 mRNA expression at 2 uM by RT-PCR analysis.
Series [19] deals with MDA-MB-468. Nature of the series: Inhibition of PARP1/PI3Kalpha in human MDA-MB-468 cells assessed as down regulation of BRCA2 mRNA expression at 2 uM by RT-PCR analysis.
In series [20] the test system is MDA-MB-468. As to the kind of experiment: Antitumor activity against human MDA-MB-468 cells xenografted in BALB/c mouse assessed as tumor growth inhibition at 50 mg/kg, ip administered every two days for 34 days relative to control. Conditions: MDA-MB-468, ip, 816 h, read-out: TGI.

The source made the active and inactive calls. The rule behind the calls is not given here.

T1 sequence (P42336 whole entry, canonical isoform): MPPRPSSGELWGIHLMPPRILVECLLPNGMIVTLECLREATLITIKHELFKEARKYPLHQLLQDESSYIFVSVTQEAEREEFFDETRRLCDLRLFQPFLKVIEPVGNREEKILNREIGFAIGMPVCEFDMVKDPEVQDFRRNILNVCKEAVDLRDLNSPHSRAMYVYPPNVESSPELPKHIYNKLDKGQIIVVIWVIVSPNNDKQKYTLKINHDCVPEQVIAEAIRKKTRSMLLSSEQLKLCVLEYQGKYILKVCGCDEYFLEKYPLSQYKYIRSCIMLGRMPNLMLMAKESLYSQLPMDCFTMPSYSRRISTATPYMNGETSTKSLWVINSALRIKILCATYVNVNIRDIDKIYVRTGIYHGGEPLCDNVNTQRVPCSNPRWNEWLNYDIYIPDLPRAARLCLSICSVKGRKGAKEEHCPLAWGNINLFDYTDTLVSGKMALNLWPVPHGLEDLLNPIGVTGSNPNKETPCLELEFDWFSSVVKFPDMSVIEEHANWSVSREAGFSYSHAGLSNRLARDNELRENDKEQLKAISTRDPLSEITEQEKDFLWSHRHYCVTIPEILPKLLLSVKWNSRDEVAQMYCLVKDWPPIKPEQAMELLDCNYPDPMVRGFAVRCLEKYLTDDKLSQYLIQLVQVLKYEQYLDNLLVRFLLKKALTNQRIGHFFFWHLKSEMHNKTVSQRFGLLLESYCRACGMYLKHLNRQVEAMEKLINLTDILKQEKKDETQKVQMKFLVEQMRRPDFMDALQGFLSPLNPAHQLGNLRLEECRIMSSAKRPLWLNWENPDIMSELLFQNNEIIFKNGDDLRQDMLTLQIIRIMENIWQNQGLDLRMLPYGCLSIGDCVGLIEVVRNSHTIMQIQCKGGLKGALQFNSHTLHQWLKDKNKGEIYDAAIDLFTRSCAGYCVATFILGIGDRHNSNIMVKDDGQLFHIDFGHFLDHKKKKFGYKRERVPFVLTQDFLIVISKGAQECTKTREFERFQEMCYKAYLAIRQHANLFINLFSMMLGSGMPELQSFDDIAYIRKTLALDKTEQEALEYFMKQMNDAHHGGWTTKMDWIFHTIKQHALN
T2 sequence (P09874 whole entry): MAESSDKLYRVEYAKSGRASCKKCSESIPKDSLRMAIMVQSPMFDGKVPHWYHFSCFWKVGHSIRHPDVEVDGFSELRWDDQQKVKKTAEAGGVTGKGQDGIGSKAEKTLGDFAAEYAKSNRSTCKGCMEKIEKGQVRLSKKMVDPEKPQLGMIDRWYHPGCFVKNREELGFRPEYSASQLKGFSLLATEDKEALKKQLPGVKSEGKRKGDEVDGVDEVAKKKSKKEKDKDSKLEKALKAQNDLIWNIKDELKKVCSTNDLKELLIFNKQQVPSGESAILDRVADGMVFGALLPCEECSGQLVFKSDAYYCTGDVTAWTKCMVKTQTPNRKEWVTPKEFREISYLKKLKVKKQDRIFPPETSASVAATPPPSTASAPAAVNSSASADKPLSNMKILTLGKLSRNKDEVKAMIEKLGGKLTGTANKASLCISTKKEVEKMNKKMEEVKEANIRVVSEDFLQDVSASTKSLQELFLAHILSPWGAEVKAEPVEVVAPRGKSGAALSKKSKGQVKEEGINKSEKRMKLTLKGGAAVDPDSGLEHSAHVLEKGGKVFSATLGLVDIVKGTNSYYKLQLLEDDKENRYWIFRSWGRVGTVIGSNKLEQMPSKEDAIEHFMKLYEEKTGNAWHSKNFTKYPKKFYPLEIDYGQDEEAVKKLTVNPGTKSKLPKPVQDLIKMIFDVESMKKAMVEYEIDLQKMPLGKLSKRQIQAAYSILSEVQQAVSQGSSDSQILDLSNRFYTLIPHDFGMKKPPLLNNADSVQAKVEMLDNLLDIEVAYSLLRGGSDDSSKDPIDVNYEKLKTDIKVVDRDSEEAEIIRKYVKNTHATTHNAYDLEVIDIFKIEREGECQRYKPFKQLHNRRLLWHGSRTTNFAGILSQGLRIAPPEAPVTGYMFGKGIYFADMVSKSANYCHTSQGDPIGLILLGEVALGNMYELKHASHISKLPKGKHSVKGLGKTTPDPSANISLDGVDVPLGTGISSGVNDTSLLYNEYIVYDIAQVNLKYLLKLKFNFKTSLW

As for `NC(=O)c1cccc2cc(C(=O)N3CCN(c4nc(N5CCOCC5)nc(-n5c(C(F)F)nc6ccccc65)n4)CC3)oc12`, the inhibition (as a rule, the drop in the measured response relative to a control, in per cent) was determined as 29% in [1] and 36% in series [2].

`Nc1cc(C(F)(F)F)c(-c2cc(N3CCOCC3)nc(N3CCOCC3)n2)cn1` [BUPARLISIB] showed an inhibition in series [1] of 82%. Further, the viability at 1 µM in series [3] was 91.9%. Also, the values for the Activity in series [4], in [5] and in series [6] were 6.13%, 1.82% and 0.16%, respectively. The inhibition result in series [7] and in series [8] was “Active” in each case. Further, the inhibition in vivo at 27.5 mg/kg in series [9] came out at 33.4%.

As to `NC(=O)c1cccc2cc(C(=O)N3CCN(c4cc(-c5cnc(N)nc5)nc(N5CCOCC5)n4)CC3)oc12`, the inhibition in [1] worked out at 60%; in series [2] it was 85%.

As for `NC(=O)c1cccc2cc(C(=O)N3CCN(c4nc(-c5cnc(NC(=O)CN6CCOCC6)cc5C(F)(F)F)nc(N5CCOCC5)n4)CC3)oc12`, the inhibition result in series [7] and in series [8] was “Active” throughout.

Consider `NC(=O)c1cccc2cc(C(=O)N3CCN(c4nc(-c5ccc(N)nc5)nc(N5CCOCC5)n4)CC3)oc12`, for which the values for the inhibition in series [1] and in [2] were 79% and 61%, respectively. Further, the values for the 50% inhibitory concentration (IC50) in series [10] and in series [11] were 10.8 nM and 119 nM, respectively.

Take `NC(=O)c1cccc2cc(C(=O)N3CCN(c4nc(-c5ccc6[nH]ccc6c5)nc(N5CCOCC5)n4)CC3)oc12`: the inhibition worked out at 8% in series [1] and 62% in series [2].

Take `NC(=O)c1cccc2cc(C(=O)N3CCN(c4cc(-n5c(C(F)F)nc6ccccc65)nc(N5CCOCC5)n4)CC3)oc12`: the inhibition in [1] was 26%; in [2] it was 38%.

`Cl.NC(=O)c1cccc2cc(C(=O)N3CCN(c4nc(-c5cnc(N)cc5C(F)(F)F)nc(N5CCOCC5)n4)CC3)oc12`: the solubility (commonly the dissolved amount per volume that the medium holds) in [12] is less than 100 µg/mL.

`NC(=O)c1cccc2cc(C(=O)N3CCN(c4nc(-c5cnc(N)nc5)nc(N5CCOCC5)n4)CC3)oc12`: the inhibition in series [1] amounted to 86%; in [2], 70%. Moreover, the IC50 (in general, the concentration that inhibits the measured activity by half) in series [10] was 5.8 nM; in series [11], 6.3 nM. For the same compound, in [13], the solubility result is “Insoluble”.

Regarding `Cl.NC(=O)c1cccc2cc(C(=O)N3CCN(c4nc(-c5cnc(NC(=O)CN6CCOCC6)cc5C(F)(F)F)nc(N5CCOCC5)n4)CC3)oc12`, the solubility in series [12] is greater than 10000 µg/mL.

Turning to `NC(=O)c1cccc2cc(C(=O)N3CCN(c4nc(-c5cnc(N)cc5C(F)(F)F)nc(N5CCOCC5)n4)CC3)oc12` [listing 1 of 2 here], the IC50 in series [10] is 7.3 nM; in [11], 39.6 nM; in [14], 4060 nM.

As for `NC(=O)c1cccc2cc(C(=O)N3CCN(c4cc(-c5cnc(N)cc5C(F)(F)F)nc(N5CCOCC5)n4)CC3)oc12`, the inhibition in series [1] turned out to be 80%; in [2] it was 51%.

For the compound `NC(=O)c1cccc2cc(C(=O)N3CCN(c4nc(-c5ccc(N)c(F)c5)nc(N5CCOCC5)n4)CC3)oc12`, the inhibition was 5% in [1] and 51% in series [2].

`NC(=O)c1cccc2cc(C(=O)N3CCN(c4nc(-c5cnc(N)cc5C(F)(F)F)nc(N5CCOCC5)n4)CC3)oc12` [listing 2 of 2 here]: the figures for the inhibition in series [1] and in series [2] were 77% and 60%, respectively.

For `O=C(c1cc(Cc2n[nH]c(=O)c3ccccc23)ccc1F)N1CCN(C(=O)C2CC2)CC1` [OLAPARIB], the viability at 2 µM in series [15] was found to be 91.5%. The results for the Activity in series [16] and in [17] were 6.6% and 0.16%, respectively. Besides, the inhibition result in [18] and in series [19] was “Active” in each case. In addition, in series [20], the inhibition in vivo at 50 mg/kg turned out to be 28.5%.
